The values below come from the EternaBench riboswitch data.

The test system of this data set is MS2 coat protein. Briefly: apparent Kd, MS2 coat protein; higher = weaker binding; RNA-MaP array; FMN 200 µM where present. The procedure, abridged:
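Green signal was scaled to red-channel RNA signal and control-cluster median Fmax, and the apparent Kd was taken as the median of filtered per-cluster binding-curve fits. The binding series used SNAP-549-labelled MS2 coat protein from 0.7 or 1.5 nM, doubling to 3 µM, on designs transcribed by stalled E. coli RNA polymerase on Illumina sequencing-chip clusters. Each series ran without and then with constant ligand in 100 mM Tris-HCl pH 7.5, 80 mM KCl, 4 mM MgCl2, BSA, DTT, yeast tRNA and Tween-20.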

Setting [1] is: designed as: OFF switch for flavin mononucleotide, no ligand.
The mark [2] stands for this setting: ligand present: flavin mononucleotide, designed as: OFF switch for flavin mononucleotide.
Setting [3] is: designed as: ON switch for flavin mononucleotide, no ligand.
Setting [4] is: ligand present: flavin mononucleotide, designed as: ON switch for flavin mononucleotide.

As for “GUCAGCUCGUGAGGAUAUACAACACUGCUUCGGCAGUGUAUUAUGAUCACAUGAGGAUCACCCAUGUAGAAGGCACGAGCUGAU”, the “apparent Kd” value reads like this: under setting [1], 29.3 nM; under setting [2], 230 nM.

For “AUGGUACAUGAGGAUCACCCAUGUUAGGAUAUCGCGUGACCUAAAACUAAGAGACACACGAGAAGGGACGACAU”, the “apparent Kd” value under setting [1] was found to be 89.6 nM and the “apparent Kd” value under setting [2] stood at 78.1 nM.

With “CGGGAGUCAGGAUAUACGAACAUGUCGCCAGAUGUCAAGGUACAUGAGGAUCACCCAUGUAGAAGGGAGGAGAA”, the “apparent Kd” value under setting [1] came out at 91 nM and the “apparent Kd” value under setting [2] is 54.3 nM.

“ACGUAAAUUCGAGGAUAUCGGUGAUAUAAUUUACGAGAAGGCGAUAAUUGUGAUAAACUUAUAGACAUGAGGAUCACCCAUGUA”: the “apparent Kd” value is, setting by setting: under setting [3], 42.7 nM; under setting [4], 37.9 nM.

With “AAAAGGAUCUAACACGACGGGUCACCAGAAGGGACAUUGGCACAUGAGGAUCACCCAUGUCUAGGUCAGGAUAUGGGAUCAAGA”, the “apparent Kd” value is, setting by setting: under setting [3], 72.3 nM; under setting [4], 10.4 nM.

Turning to “UAGGAGUACGUAGGAUAUGUAGGAUAUUCCUACAUGAGGAUCACCCAUGUAUGCAUGGAAGAAGGACAGAAGGACGUGCUCCUU”, the “apparent Kd” value reads like this: under setting [3], 200 nM; under setting [4], 13.2 nM.

Turning to “UGGAGAAAUCAAGGAUAUGCUACCGUUUCGGUAGCAGAAGGUGAUCACAUGAGGAUCACCCAUGUAUGCAUGCGUGAGCGUGCU”, the “apparent Kd” value under setting [3] is 46.4 nM and the “apparent Kd” value under setting [4] came out at 289 nM.

“UUAAUAUAUCAGGAUAUGAUUAUAUGUGUUGAAUCAGAAGGGAUAACAUGAGGAUCACCCAUGUUGUGGAGUGA”: the “apparent Kd” value reads like this: under setting [1], 69.3 nM; under setting [2], 206 nM.

Take “CGCGGUACUUAGGUACCACACAUGAGGAUCACCCAUGUAUCACAGGAUAUGCAUGAUAUAUUCAGGCAGAAGGGUGAUCUUACC”: the “apparent Kd” value reads like this: under setting [3], 37.8 nM; under setting [4], 99.4 nM.

As for “AACAGCACAGGAUAUACAUGAGGAUCACCCAUGUGAGAAUUAAGUAGAUUGCCACAGAGUAGAAGGGUGCUGGA”, the “apparent Kd” value reads like this: under setting [1], 53.7 nM; under setting [2], 104 nM.

As for “UAAUUGUGAGGAUAUUCGUAGUACACGGAGACGUGUAUUACGGAGAAGGCACAUGAGGAUCACCCAUGUUCCUU”, the “apparent Kd” value worked out at 18.2 nM under setting [1] and 89.4 nM under setting [2].

As to “AAGAAGUCAGGAUAUCCUGCUCGUCACUUGCGUGAUGAGUAGGAGAAGGGACAUGAGGAUCACCCAUGUAAAGA”, the “apparent Kd” value is, setting by setting: under setting [1], 54.3 nM; under setting [2], 51.5 nM.

Regarding “CAGUCUACAGGAUAUACAUGAGGAUCACCCAUGUGUAUUCACUUUCAGUAGUCCAUAUGUAGAAGGGUAGACUG”, the “apparent Kd” value is, setting by setting: under setting [1], 15.9 nM; under setting [2], 22.5 nM.

Take “CCGCGACACGAAGGAUAUGUGGGUGGUAGUCUGUGCUCCGCCUACAUGAGGAUCACCCAUGUAUCACAGAAGGUCGGACGUCGA”: the “apparent Kd” value was found to be 26.7 nM under setting [3] and 125 nM under setting [4].

On to “AGUUAAUAUCGAGGAUAUCCUCUGAAACAUGAGGAUCACCCAUGUAGAAUGGGAGAAGGCGAUAUUAACAGCAUGUUACAUGCA”, for which the “apparent Kd” value reads like this: under setting [3], 111 nM; under setting [4], 48.6 nM.

For the sequence “UUAAUUAUACAAGGAUAUCUAUUGUAGUUUCGACUUACAUGAGGAUCACCCAUGUUAAUAUGUUUAGAGAAGGUGUAUUUUCUG”, the “apparent Kd” value runs as follows: under setting [3], 51 nM; under setting [4], 49.5 nM.

As to “GGACAUGAGGAUCACCCAUGUCGAACAUGAGGAUCACCCAUGUAGGAUAUGCUACUCAAAGAGUAGCAGAAGGACAUGUGCCUU”, the “apparent Kd” value is, setting by setting: under setting [1], 53.7 nM; under setting [2], 51.2 nM.

Take “GCAGCGUAUGUAGGAUAUCGGUCAGUUUCUGAUCGAGAAGGACAUGAGGAUCACCCAUGUAAAAUACCGACUUUGUCGGGCUGC”: the “apparent Kd” value runs as follows: under setting [1], 6.43 nM; under setting [2], 8.11 nM.

As to “CUACGUGUCGAGAAGGGCUCACGUAACGGAACAGCAGGAUAUCGACAUGAGGAUCACCCAUGUCGGAACGAACGGAUCUUUAAU”, the “apparent Kd” value reads like this: under setting [1], 7.24 nM; under setting [2], 8.18 nM.

On to “UCAGGAGUCACAGGAUAUCCGGCAUAGCAUACAGGAGAAGGGUGAUCACAAGCACAUGAGGAUCACCCAUGUGACAUUUGUGGA”, for which the “apparent Kd” value under setting [3] is 115 nM and the “apparent Kd” value under setting [4] was 49.5 nM.

Take “UAGCUCGUGUGAGGAUAUGCCGCCGUUUCGGCUGCAGAAGGUGCUACGUUACAUGAGGAUCACCCAUGUCUCUGUUGUUUCGUC”: the “apparent Kd” value reads like this: under setting [3], 32.5 nM; under setting [4], 30.5 nM.

On to “GCUCGUCGUGGAAGAGCAAAAGGACAGGAUAUCGCUUAAACAUGAGGAUCACCCAUGUCCGUUAACGAGAAGGGUCGAAUAAAU”, for which the “apparent Kd” value is, setting by setting: under setting [3], 138 nM; under setting [4], 24.3 nM.

In the case of “GUAUUAAAGAUCCAUUUAUUCAACAUGAGGAUCACCCAUGUGCAGGAUAUCGUGUGUUUUAUAUUCGAGAAGGGCAAAUUCAUU”, the “apparent Kd” value under setting [1] stood at 44.6 nM and the “apparent Kd” value under setting [2] is 104 nM.

As for “UUCGAAUUGUAGGAUAUUUUGCCCGAUUGGGCGGGAGAAGGGCAGACAUGAGGAUCACCCAUGUGUCAGGCAGU”, the “apparent Kd” value reads like this: under setting [1], 40.8 nM; under setting [2], 40.5 nM.

On to “CGGGUCUGAGGAUAUCCAUCUUCAUACAUGAGGAUCACCCAUGUUCACCCUUGGGUUCCCGGAGAAGGCAGUUUUC”, for which the “apparent Kd” value runs as follows: under setting [1], 65 nM; under setting [2], 67.8 nM.

Regarding “GCAGCUAUUAUUAUACAUGAGGAUCACCCAUGUUACAUGUGUAAGGAUAUUGAUGUUUAUAUAAUCAAGAAGGUACGAAGCUGC”, the “apparent Kd” value runs as follows: under setting [3], 11.6 nM; under setting [4], 7.15 nM.

With “GUGCCUAACUAGAAGGCCCAAUGCAAAGCAUAGGGAGGAUAUGGGUUUAAUAAAUAAACAUGAGGAUCACCCAUGUGGCACAAA”, the “apparent Kd” value came out at 45.5 nM under setting [3] and 10.1 nM under setting [4].

Turning to “UUAAAUCAUGUAGGAUAUGCAUGGCGAAGCUACGCAGAAGGACAUGAGGAUCACCCAUGUUAAAGCGACCGAGUUCGGUUGCAA”, the “apparent Kd” value is, setting by setting: under setting [1], 124 nM; under setting [2], 214 nM.

As to “GCCAUCGUAUGAGGAUAUGACACCGAAACGGUGUCAGAAGGCAUGUCGAUAGACAUGAGGAUCACCCAUGUAUUAACGAUGGCA”, the “apparent Kd” value under setting [3] is 740 nM and the “apparent Kd” value under setting [4] came to 94.2 nM.

As for “CCAUGUUAGCAGGAUAUGCUAUUAAUCUUUUAUGCAGAAGGGCUUACAUGAGGAUCACCCAUGUAUUAAGUCAA”, the “apparent Kd” value was 14.1 nM under setting [1] and 47.8 nM under setting [2].

Turning to “CAGUACUGAGGAUAUACAUGAGGAUCACCCAUGUGUUCCAGCUAGGAAACUAGCAAUUGUAGAAGGCAGUACUG”, the “apparent Kd” value is, setting by setting: under setting [1], 59.2 nM; under setting [2], 428 nM.

Regarding “UUUUAACAUGAGGAUCACCCAUGUGAGGAUAUCGAAAUUUAUAUUAAUAUUAAUAUAACGAGAAGGCACAUUUU”, the “apparent Kd” value reads like this: under setting [1], 52 nM; under setting [2], 70.2 nM.

“AUUAAUUAAUUAAUACAUGAGGAUCACCCAUGUAAUAAGAUCUAGGAUAUCAGCUCGAAUAGAGCUGAGAAGGAGAUCACAUGU”: the “apparent Kd” value under setting [3] was found to be 43.4 nM and the “apparent Kd” value under setting [4] came to 35.3 nM.

As for “GUAGCUAUCGGAGGAUAUCCAUACCGGAAACGGACAUGAGGAUCACCCAUGUGGCGAAAGCCUUGGGAGAAGGCCGAUAGCUAC”, the “apparent Kd” value under setting [3] was found to be 5.06 nM and the “apparent Kd” value under setting [4] stood at 3.36 nM.

For “ACAUGAUCAGGAUAUACAUGAGGAUCACCCAUGUAUUUCAAAAAGGGACUUUCUUUAUGUAGAAGGGAUCUUGU”, the “apparent Kd” value was 15.8 nM under setting [1] and 43.1 nM under setting [2].

As to “AGCAUGUAAGGAUAUGUAACGCGGCGUUCAUUCGUCGUCCCACAGAAGGUACAUGAGGAUCACCCAUGUGCUCC”, the “apparent Kd” value is, setting by setting: under setting [1], 42 nM; under setting [2], 77.7 nM.

On to “GUCAGCUCGUGAGGAUAUACAACACUGCUUCGGCAGUGUAUUAAGAUCACAUGAGGAUCACCCAUGUAGAAGGCACGAGCUGCU”, for which the “apparent Kd” value is, setting by setting: under setting [1], 12.9 nM; under setting [2], 276 nM.

For the sequence “GCCAUCGUAUGAGGAUAUGGCACCGAAACGGUGCCAGAAGGCAUGUCAAUAGACAUGAGGAUCACCCAUGUCUUAUCGAUGGCA”, the “apparent Kd” value is, setting by setting: under setting [3], 19.9 nM; under setting [4], 18.9 nM.

For the sequence “CUUUUAUAAUAGAAGGUAGACUUUAAGUGGAUCACCCAUGUGUAGGUACUAAGGAUAUGUAGUUACAUGAGGAUCACCCAUGUU”, the “apparent Kd” value reads like this: under setting [3], 172 nM; under setting [4], 143 nM.

“UGAAAUCAUGUAGGAUAUGCAUGGCGAAGCUACGCAGAAGGACAUGAGGAUCACCCAUGUUAUAGCGUCCGAUAAAGGAUGCAA”: the “apparent Kd” value was 135 nM under setting [1] and 139 nM under setting [2].

As to “AAAAGACAUGAGGAUCACCCAUGUAAAAACGUGGGAGGAUAUGUAUGGAAACCAGACUGUACAGAAGGCCUUUGUC”, the “apparent Kd” value runs as follows: under setting [3], 138 nM; under setting [4], 164 nM.

Turning to “UUUGUUUUGCAAGGAUAUGUUUAAUUUUAUUUUCCUUACACAUGAGGAUCACCCAUGUUAUACUUACAGAAGGUGCGUAAUUUG”, the “apparent Kd” value under setting [1] was found to be 158 nM and the “apparent Kd” value under setting [2] was 151 nM.

For “UGGAUGUAGGAGAAGGAGGACUUCAUGAGGAUCACCCAUGUGUUAGGACUUAGGAUAUUUGACGACAUGAGGAUCACCCAUGUG”, the “apparent Kd” value under setting [3] is 63.6 nM and the “apparent Kd” value under setting [4] came to 58.4 nM.

As to “CACUCGUGUCUAGGAUAUGAGUGACAAGCGCGAGAUUUCCUCGCCGCUAGCUCAGAAGGAGACAUGAGGAUCACCCAUGUAAGG”, the “apparent Kd” value reads like this: under setting [1], 90 nM; under setting [2], 24.4 nM.

“GCUGACGAUGUAGGAUAUCAGUAUAAUAAAUACUGAGAAGGACAUGAGGAUCACCCAUGUACUCAACGUCAGCAGAGGAAACUC”: the “apparent Kd” value was 17.8 nM under setting [1] and 22.5 nM under setting [2].

Consider “AAAAAGUCAGGAUAUUCGGAUAGGAAAACGAAAACCUAUCCGAAGAAGGGACAUGAGGAUCACCCAUGUAAAAA”, for which the “apparent Kd” value turned out to be 27.4 nM under setting [1] and 46.5 nM under setting [2].

Take “UUGUUACAUGAGGAUCACCCAUGUGAGGAUAUGGUUCGGUACUGUCAUGUCGCGUACUCCAGAAGGCACAUGUU”: the “apparent Kd” value is, setting by setting: under setting [1], 97.1 nM; under setting [2], 303 nM.

With “CAAUUUAUAACAGGAUAUGUAAUUCAAUAGAAAAUAGAAGGGUUUUAUACAUGAGGAUCACCCAUGUCAUGUAUCAUAAUUACC”, the “apparent Kd” value stood at 143 nM under setting [1] and 122 nM under setting [2].

For orientation: apparent Kd means the concentration giving half-maximal binding under the conditions of the assay.
